Laboratory results: ChEMBL document CHEMBL1129463, “Discovery of 1,5-benzodiazepines with peripheral cholecystokinin (CCK-A) receptor agonist activity (II): Optimization of the C3 amino substituent” (J Med Chem, 1996)
Calls of active or inactive are those of the source. The calls are words filed in the database; no cut-off is given here.

Legend:
Cavia porcellus [1] = organism: Cavia porcellus; assay: In vitro functional activity on the isolated guinea pig gallbladder; parameters: concentration or dose not given beside the values
Cavia porcellus [2] = organism: Cavia porcellus; assay: In vitro Functional activity on the isolated guinea pig gallbladder following incubation at 1 micro M percent contraction normalized to that for CCK-8
Method in brief: (§1)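 Contraction is expressed as percent of the CCK-8 (1 μM) response. Non-contracting compounds were tested for antagonism against a CCK-8 curve (10⁻¹¹ to 10⁻⁶ M).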

Cavia porcellus [3] = organism: Cavia porcellus; assay: Maximum contractile response at 30 uM, normalized to CCK-8 (1 uM); assay type: functional
Cavia porcellus [4] = organism: Cavia porcellus; assay: In-vitro potency on the isolated guinea pig gallbladder; assay type: functional
Mus musculus [5] = assay: Compound was tested in vivo for its activity in mouse gallbladder emptying assay at dose of 0.1 umol/kg ip; assay type: functional
Rattus norvegicus [6] = assay: Compound was tested in vivo for its anorectic potency in rats at dose of 0.5 umol/kg ip
Rattus norvegicus [7] = assay: Compound was tested in vivo for its Percent Maximal anorectic potency in rats at dose of 0.5 umol/kg ip
Rattus norvegicus [8] = assay: Compound was tested in vivo for its Percent Maximal anorectic potency in rats at dose of 10 umol/kg po; ia = Inactive
Mus musculus [9] = assay: Compound was tested in vivo Percent Maximal response activity in mouse gallbladder emptying assay at dose of 1 nmol/kg ip
Cavia porcellus [10] = organism: Cavia porcellus; assay: In vitro potency on the isolated guinea pig gallbladder; assay type: functional
Mus musculus [11] = assay: Compound was tested in vivo for its activity in mouse gallbladder emptying assay at dose of 1 umol/kg po; ia = Inactive; assay type: functional, organism-based
Mus musculus [12] = assay: Compound was tested in vivo for Percent Maximal response in mouse gallbladder emptying assay at dose of 1 umol/kg po; ia = Inactive; assay type: functional, organism-based
Rattus norvegicus [13] = assay: Compound was tested in vivo for its Percent Maximal anorectic potency in rats at dose of 0.1 umol/kg ip; assay type: functional
[14] = target: T1, Gastrin/cholecystokinin type B receptor (Homo sapiens, UniProt P32239); assay: Compound was tested in vitro for its ability to displace [125I]Bolton-Hunter CCK-8 from membrane preparation isolated from CHO-KI cells stably transfected with cDNA of human Cholecystokinin type B receptor; assay type: cell membranes
T1 sequence (P32239 whole entry): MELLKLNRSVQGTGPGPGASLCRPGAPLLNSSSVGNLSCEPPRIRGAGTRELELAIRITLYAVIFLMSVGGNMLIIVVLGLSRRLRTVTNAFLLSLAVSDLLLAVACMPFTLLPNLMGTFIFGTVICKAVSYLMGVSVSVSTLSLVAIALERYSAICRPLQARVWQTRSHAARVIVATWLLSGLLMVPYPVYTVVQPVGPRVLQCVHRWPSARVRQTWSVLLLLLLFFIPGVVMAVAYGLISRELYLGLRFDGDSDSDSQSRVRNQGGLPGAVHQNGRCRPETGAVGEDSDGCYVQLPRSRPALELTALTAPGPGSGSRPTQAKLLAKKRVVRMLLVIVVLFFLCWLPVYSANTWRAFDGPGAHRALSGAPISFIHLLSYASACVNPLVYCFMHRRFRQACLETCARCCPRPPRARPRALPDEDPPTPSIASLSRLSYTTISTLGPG

[15] = target: T2, Cholecystokinin receptor type A (Homo sapiens, UniProt P32238); assay: Compound was tested in vitro for its ability to displace [125I]Bolton-Hunter CCK-8 from membrane preparation isolated from CHO-KI cells stably transfected with cDNA of human Cholecystokinin type A receptor; assay type: cell membranes
T2 sequence (P32238 whole entry): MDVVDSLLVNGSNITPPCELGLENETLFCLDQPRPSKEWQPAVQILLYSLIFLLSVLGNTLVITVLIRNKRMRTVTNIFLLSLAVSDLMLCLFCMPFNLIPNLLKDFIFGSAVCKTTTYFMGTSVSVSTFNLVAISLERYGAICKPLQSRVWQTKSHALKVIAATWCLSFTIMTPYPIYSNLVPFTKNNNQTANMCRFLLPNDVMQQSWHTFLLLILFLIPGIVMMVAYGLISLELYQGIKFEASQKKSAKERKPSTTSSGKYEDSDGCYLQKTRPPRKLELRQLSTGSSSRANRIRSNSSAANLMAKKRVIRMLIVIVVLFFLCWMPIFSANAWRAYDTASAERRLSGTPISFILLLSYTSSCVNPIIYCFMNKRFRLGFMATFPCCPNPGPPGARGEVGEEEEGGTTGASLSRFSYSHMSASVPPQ

Mus musculus [16] = assay: Compound was tested in vivo for its activity in mouse gallbladder emptying assay at dose of 1 umol/kg po; assay type: functional
Mus musculus [17] = assay: Compound was tested in vivo for Percent Maximal response in mouse gallbladder emptying assay at dose of 1 umol/kg po; assay type: functional
Rattus norvegicus [18] = assay: Compound was tested in vivo for its anorectic potency in rats at dose of 0.1 umol/kg ip; assay type: functional
Rattus norvegicus [19] = assay: Compound was tested in vivo for its Percent Maximal anorectic potency in rats at dose of 0.5 umol/kg ip; assay type: functional
Rattus norvegicus [20] = assay: Compound was tested in vivo for its Percent Maximal anorectic potency in rats at dose of 10 umol/kg po; ia = Inactive; assay type: functional, organism-based
[21] = target: Cholecystokinin receptor (Homo sapiens) (UniProt P32239+P32238); assay: Selectivity ratio of inhibition of CCK-A vs CCK-B; assay type: protein assay
Method in brief: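 Displacement of [125I]Bolton-Hunter CCK-8 from membranes of CHO-K1 cells stably transfected with human CCK-A or CCK-B receptor cDNA. pIC50 values were measured for each receptor. The ratio is IC50 CCK-A / IC50 CCK-B.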

Cavia porcellus [22] = organism: Cavia porcellus; assay: In vitro Functional activity on the isolated guinea pig gallbladder following incubation at 30 uM percent contraction normalized to that for CCK-8; inactive; method in brief: as §1

CC(C)N(C(=O)CN1C(=O)C(NC(=O)Nc2cccc(OCC(=O)N(C)C)c2)C(=O)N(c2ccccc2)c2ccccc21)c1ccccc1 (stereo unspecified)
Activity (Cavia porcellus [1]): 77%

CC(C)N(C(=O)CN1C(=O)C(NC(=O)Nc2cccc(OCC(N)=O)c2)C(=O)N(c2ccccc2)c2ccccc21)c1ccccc1 (stereo unspecified)
Activity (Cavia porcellus [1]): 95%

CC(C)N(C(=O)CN1C(=O)C(NC(=O)Nc2cccc(-c3nn[nH]n3)c2)C(=O)N(c2ccccc2)c2ccccc21)c1ccccc1 (stereo unspecified)
Activity (Cavia porcellus [2]): 64% | Activity (Cavia porcellus [1]): 79%

CC(C)N(C(=O)CN1C(=O)C(NC(=O)Nc2ccccc2O)C(=O)N(c2ccccc2)c2ccccc21)c1ccccc1 (stereo unspecified)
Activity (Cavia porcellus [1]): 16%

CC(C)N(C(=O)CN1C(=O)C(NC(=O)Nc2cccc(OCC(=O)N3CCOCC3)c2)C(=O)N(c2ccccc2)c2ccccc21)c1ccccc1 (stereo unspecified)
Activity (Cavia porcellus [1]): 78%

CC(C)N(C(=O)CN1C(=O)C(NC(=O)Nc2cccc(C(N)=O)c2)C(=O)N(c2ccccc2)c2ccccc21)c1ccccc1 (stereo unspecified)
Activity (Cavia porcellus [1]): 76%

Cc1cccc(NC(=O)NC2C(=O)N(CC(=O)N(c3ccccc3)C(C)C)c3ccccc3N(c3ccccc3)C2=O)c1 (stereo unspecified)
Activity (Cavia porcellus [1]): 5%

CC(C)N(C(=O)CN1C(=O)C(NC(=O)Nc2cccc(OCCN(C)C)c2)C(=O)N(c2ccccc2)c2ccccc21)c1ccccc1 (stereo unspecified)
Activity (Cavia porcellus [1]): 2%

CSc1cccc(NC(=O)NC2C(=O)N(CC(=O)N(c3ccccc3)C(C)C)c3ccccc3N(c3ccccc3)C2=O)c1 (stereo unspecified)
Activity (Cavia porcellus [1]): 58%

CC(C)N(C(=O)CN1C(=O)C(NC(=O)Nc2cccc(OCC(=O)O)c2)C(=O)N(c2ccccc2)c2ccccc21)c1ccccc1 (stereo unspecified)
Activity (Cavia porcellus [2]): 85% | Activity (Cavia porcellus [1]): 98%

CC(C)N(C(=O)CN1C(=O)C(NC(=O)Nc2cccc(CO)c2)C(=O)N(c2ccccc2)c2ccccc21)c1ccccc1 (stereo unspecified)
Activity (Cavia porcellus [2]): 85% | Activity (Cavia porcellus [1]): 90%

CC(C)N(C(=O)CN1C(=O)C(NC(=O)Nc2cccc(NS(=O)(=O)C(F)(F)F)c2)C(=O)N(c2ccccc2)c2ccccc21)c1ccccc1 (stereo unspecified)
Activity (Cavia porcellus [2]): 87% | Activity (Cavia porcellus [1]): 89%

CC(C)N(C(=O)CN1C(=O)C(NC(=O)c2ccncc2)C(=O)N(c2ccccc2)c2ccccc21)c1ccccc1 (stereo unspecified)
Activity (Cavia porcellus [1]): 43%

CC(C)N(C(=O)CN1C(=O)C(NC(=O)NCc2ccccc2)C(=O)N(c2ccccc2)c2ccccc21)c1ccccc1 (stereo unspecified)
Activity (Cavia porcellus [1]): 1%

CSCC[C@H](NC(=O)[C@H](Cc1ccc(OS(=O)(=O)O)cc1)NC(=O)[C@@H](N)CC(=O)O)C(=O)NCC(=O)N[C@@H](Cc1c[nH]c2ccccc12)C(=O)N[C@@H](CCSC)C(=O)N[C@@H](CC(=O)O)C(=O)N[C@@H](Cc1ccccc1)C(N)=O [SINCALIDE]
Max (Cavia porcellus [3]): 100% | EC50 (Cavia porcellus [4]): 0.000794 µM | ED50 (Mus musculus [5]): 3e-05 µmol/kg | ED50 (Rattus norvegicus [6]): 0.027 µmol/kg | Max (Rattus norvegicus [7]): 95% | Max (Rattus norvegicus [8]): inactive | Max (Mus musculus [9]): 95%

CC(C)N(C(=O)CN1C(=O)C(NC(=O)Nc2cccc(N)c2)C(=O)N(c2ccccc2)c2ccccc21)c1ccccc1 (stereo unspecified)
Activity (Cavia porcellus [2]): 50% | Activity (Cavia porcellus [1]): 76%

CC(C)N(C(=O)CN1C(=O)C(NC(=O)Nc2ccccc2)C(=O)N(c2ccccc2)c2ccccc21)c1ccccc1 (stereo unspecified)
Max (Cavia porcellus [3]): 86% | EC50 (Cavia porcellus [10]): 1.26 µM | Activity (Cavia porcellus [1]): 86% | ED50 (Mus musculus [11]): inactive | Max (Mus musculus [12]): inactive | Max (Rattus norvegicus [13]): 96% | ED50 (Rattus norvegicus [6]): 0.95 µmol/kg | Max (Rattus norvegicus [8]): inactive | Max (Mus musculus [9]): 78%

CC(C)N(C(=O)CN1C(=O)C(NC(=O)Nc2cccc(N(C)C)c2)C(=O)N(c2ccccc2)c2ccccc21)c1ccccc1 (stereo unspecified)
Activity (Cavia porcellus [2]): 29% | Activity (Cavia porcellus [1]): 58%

CC(C)N(C(=O)CN1C(=O)C(NC(=O)c2ccccc2)C(=O)N(c2ccccc2)c2ccccc21)c1ccccc1 (stereo unspecified)
Activity (Cavia porcellus [1]): 57%

COc1ccc(NC(=O)NC2C(=O)N(CC(=O)N(c3ccccc3)C(C)C)c3ccccc3N(c3ccccc3)C2=O)cc1 (stereo unspecified)
Activity (Cavia porcellus [1]): 38%

CC(C)NC(=O)NC1C(=O)N(CC(=O)N(c2ccccc2)C(C)C)c2ccccc2N(c2ccccc2)C1=O (stereo unspecified)
Activity (Cavia porcellus [1]): 22%

CC(C)N(C(=O)CN1C(=O)C(NC(=O)Nc2ccc(C(=O)O)cc2)C(=O)N(c2ccccc2)c2ccccc21)c1ccccc1 (stereo unspecified)
Activity (Cavia porcellus [1]): 14%

CC(C)N(C(=O)CN1C(=O)C(NC(=O)Nc2cccc(S(C)(=O)=O)c2)C(=O)N(c2ccccc2)c2ccccc21)c1ccccc1 (stereo unspecified)
Activity (Cavia porcellus [1]): 53%

CC(C)N(C(=O)CN1C(=O)C(NC(=O)c2cccc(C(=O)O)c2)C(=O)N(c2ccccc2)c2ccccc21)c1ccccc1 (stereo unspecified)
Activity (Cavia porcellus [1]): 56%

CC(C)N(C(=O)CN1C(=O)C(NC(=O)c2cc3ccccc3o2)C(=O)N(c2ccccc2)c2ccccc21)c1ccccc1 (stereo unspecified)
Activity (Cavia porcellus [1]): 35%

CC(C)N(C(=O)CN1C(=O)C(NC(=O)c2c[nH]c3ccccc23)C(=O)N(c2ccccc2)c2ccccc21)c1ccccc1 (stereo unspecified)
Activity (Cavia porcellus [1]): 5%

COc1cccc(NC(=O)NC2C(=O)N(CC(=O)N(c3ccccc3)C(C)C)c3ccccc3N(c3ccccc3)C2=O)c1 (stereo unspecified)
Activity (Cavia porcellus [1]): 78%

CC(C)N(C(=O)CN1C(=O)C(NC(=O)Nc2cccc(Cl)c2)C(=O)N(c2ccccc2)c2ccccc21)c1ccccc1 (stereo unspecified)
Activity (Cavia porcellus [1]): 7%

CC(C)N(C(=O)CN1C(=O)C(NC(=O)Nc2cccc(O)c2)C(=O)N(c2ccccc2)c2ccccc21)c1ccccc1 (stereo unspecified)
Activity (Cavia porcellus [2]): 82% | Activity (Cavia porcellus [1]): 89%

Cc1ccccc1NC(=O)NC1C(=O)N(CC(=O)N(c2ccccc2)C(C)C)c2ccccc2N(c2ccccc2)C1=O (stereo unspecified)
Activity (Cavia porcellus [1]): 34%

Cc1ccc(NC(=O)NC2C(=O)N(CC(=O)N(c3ccccc3)C(C)C)c3ccccc3N(c3ccccc3)C2=O)cc1 (stereo unspecified)
Activity (Cavia porcellus [1]): 20%

CC(C)N(C(=O)CN1C(=O)C(NC(=O)c2cc3ccccc3[nH]2)C(=O)N(c2ccccc2)c2ccccc21)c1ccccc1 (stereo unspecified)
IC50 [14]: 0.316 µM | IC50 [15]: 0.0158 µM | Max (Cavia porcellus [3]): 49% | EC50 (Cavia porcellus [4]): 0.501 µM | Activity (Cavia porcellus [1]): 49% | ED50 (Mus musculus [16]): 0.3 µmol/kg | Max (Mus musculus [17]): 85% | ED50 (Rattus norvegicus [18]): 0.095 µmol/kg | Max (Rattus norvegicus [19]): 56% | Max (Rattus norvegicus [20]): inactive | Selectivity ratio [21]: 20 | ED50 (Mus musculus [5]): 0.005 µmol/kg | Max (Mus musculus [9]): 73%

CC(C)N(C(=O)CN1C(=O)C(NC(=O)c2ccccc2C(=O)O)C(=O)N(c2ccccc2)c2ccccc21)c1ccccc1 (stereo unspecified)
Activity (Cavia porcellus [1]): 58%

CC(C)N(C(=O)CN1C(=O)C(NC(=O)c2cccnc2)C(=O)N(c2ccccc2)c2ccccc21)c1ccccc1 (stereo unspecified)
Activity (Cavia porcellus [1]): 43%

CC(C)N(C(=O)CN1C(=O)C(NC(=O)Nc2cccc(CC(=O)O)c2)C(=O)N(c2ccccc2)c2ccccc21)c1ccccc1 (stereo unspecified)
Activity (Cavia porcellus [1]): 89%

CC(C)N(C(=O)CN1C(=O)C(NC(=O)Cc2ccccc2)C(=O)N(c2ccccc2)c2ccccc21)c1ccccc1 (stereo unspecified)
Activity (Cavia porcellus [1]): 28%

CC(C)N(C(=O)CN1C(=O)C(NC(N)=O)C(=O)N(c2ccccc2)c2ccccc21)c1ccccc1 (stereo unspecified)
Activity (Cavia porcellus [22]): inactive

CC(C)N(C(=O)CN1C(=O)C(NC(=O)N2CCNCC2)C(=O)N(c2ccccc2)c2ccccc21)c1ccccc1 (stereo unspecified)
Activity (Cavia porcellus [22]): inactive
